The term Ki denotes a measure of affinity in units of concentration, obtained from inhibition or displacement. One may read the EC50 as the concentration at which the effect is half-maximal.

For test [1], the target named is T1, Alpha-2B adrenergic receptor (Rattus norvegicus, UniProt P19328).
T1 sequence (P19328 whole entry): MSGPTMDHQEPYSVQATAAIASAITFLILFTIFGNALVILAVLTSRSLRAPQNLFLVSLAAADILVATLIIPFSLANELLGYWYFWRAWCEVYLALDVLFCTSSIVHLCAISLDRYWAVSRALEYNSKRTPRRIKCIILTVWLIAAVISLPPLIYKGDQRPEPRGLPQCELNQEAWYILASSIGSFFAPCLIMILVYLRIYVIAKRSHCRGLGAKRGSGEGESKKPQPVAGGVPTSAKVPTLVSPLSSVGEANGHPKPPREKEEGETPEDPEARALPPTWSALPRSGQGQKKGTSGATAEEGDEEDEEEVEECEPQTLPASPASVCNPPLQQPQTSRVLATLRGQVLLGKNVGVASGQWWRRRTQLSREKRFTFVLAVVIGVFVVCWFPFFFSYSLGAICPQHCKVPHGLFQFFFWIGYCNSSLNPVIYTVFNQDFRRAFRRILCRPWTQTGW
In words: Displacement of rauwolscine from rat Alpha-2B adrenergic receptor expressed in CHO cells. It counts as cell-based. In a few lines: (§1)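 Membranes of CHO cells expressing human α2A (CHO-C10), human α2C (CHO-C4) or rat α2B (CHO-RNG) receptor; competition against radiolabeled rauwolscine; affinity constants by nonlinear least-squares curve fitting; at least three separate determinations.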

For test [2], the target named is T2, Adrenergic receptor alpha-1 (Homo sapiens, UniProt P35348+P25100+P35368).
T2 sequence (P35348 whole entry): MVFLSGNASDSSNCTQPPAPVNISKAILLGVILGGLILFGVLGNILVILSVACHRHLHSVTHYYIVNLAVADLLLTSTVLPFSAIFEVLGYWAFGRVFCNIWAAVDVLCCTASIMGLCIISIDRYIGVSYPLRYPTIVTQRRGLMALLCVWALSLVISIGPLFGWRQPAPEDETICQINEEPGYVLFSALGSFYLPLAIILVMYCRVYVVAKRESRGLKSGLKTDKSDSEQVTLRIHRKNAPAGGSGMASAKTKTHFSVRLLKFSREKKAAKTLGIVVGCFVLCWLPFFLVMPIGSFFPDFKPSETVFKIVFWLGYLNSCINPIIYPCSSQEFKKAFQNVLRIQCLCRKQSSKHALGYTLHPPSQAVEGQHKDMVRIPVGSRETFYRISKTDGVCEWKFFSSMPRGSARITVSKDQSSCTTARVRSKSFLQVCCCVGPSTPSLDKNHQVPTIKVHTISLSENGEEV
T2 sequence (P25100 whole entry): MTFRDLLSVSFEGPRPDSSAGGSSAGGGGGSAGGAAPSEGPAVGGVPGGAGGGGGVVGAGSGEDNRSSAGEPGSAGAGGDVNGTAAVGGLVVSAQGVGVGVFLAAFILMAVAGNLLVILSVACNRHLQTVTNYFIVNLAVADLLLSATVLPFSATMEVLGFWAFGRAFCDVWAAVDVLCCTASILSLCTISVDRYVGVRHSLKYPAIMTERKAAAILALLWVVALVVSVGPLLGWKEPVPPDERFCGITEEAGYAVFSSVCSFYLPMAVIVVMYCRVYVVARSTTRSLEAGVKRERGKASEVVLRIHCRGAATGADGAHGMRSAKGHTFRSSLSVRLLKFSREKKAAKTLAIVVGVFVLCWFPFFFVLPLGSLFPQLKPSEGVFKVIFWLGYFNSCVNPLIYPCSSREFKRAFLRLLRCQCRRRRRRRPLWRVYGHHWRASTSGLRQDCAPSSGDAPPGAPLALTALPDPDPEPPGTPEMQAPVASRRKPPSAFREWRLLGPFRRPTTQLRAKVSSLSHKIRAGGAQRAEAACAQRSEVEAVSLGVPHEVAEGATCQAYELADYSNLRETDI
T2 sequence (P35368 whole entry): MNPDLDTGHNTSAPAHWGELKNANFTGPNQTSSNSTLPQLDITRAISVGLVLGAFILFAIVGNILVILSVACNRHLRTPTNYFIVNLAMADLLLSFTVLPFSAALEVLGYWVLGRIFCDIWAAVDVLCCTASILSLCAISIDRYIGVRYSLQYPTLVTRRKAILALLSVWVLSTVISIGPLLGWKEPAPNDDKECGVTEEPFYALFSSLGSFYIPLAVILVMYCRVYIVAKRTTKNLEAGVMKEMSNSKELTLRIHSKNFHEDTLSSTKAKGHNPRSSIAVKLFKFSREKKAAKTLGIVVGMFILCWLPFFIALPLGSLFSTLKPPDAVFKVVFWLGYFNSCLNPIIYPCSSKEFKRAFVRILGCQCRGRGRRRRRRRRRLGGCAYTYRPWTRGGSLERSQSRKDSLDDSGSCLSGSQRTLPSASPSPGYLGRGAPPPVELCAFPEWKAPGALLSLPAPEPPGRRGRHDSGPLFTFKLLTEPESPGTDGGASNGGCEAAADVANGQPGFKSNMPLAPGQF
The test is described as follows: Displacement of prazosin from Alpha-1 adrenergic receptors of human cerebral cortex homogenate. It counts as tissue-based. In a few lines: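 Membranes from human cerebral cortex, giving a mixed α1 subtype population; affinity from competition against radiolabeled prazosin; nonlinear least-squares curve fitting; at least three separate determinations.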

Test [3] concerns the target T3, Alpha-2C adrenergic receptor (Homo sapiens, UniProt P18825).
T3 sequence (P18825 whole entry): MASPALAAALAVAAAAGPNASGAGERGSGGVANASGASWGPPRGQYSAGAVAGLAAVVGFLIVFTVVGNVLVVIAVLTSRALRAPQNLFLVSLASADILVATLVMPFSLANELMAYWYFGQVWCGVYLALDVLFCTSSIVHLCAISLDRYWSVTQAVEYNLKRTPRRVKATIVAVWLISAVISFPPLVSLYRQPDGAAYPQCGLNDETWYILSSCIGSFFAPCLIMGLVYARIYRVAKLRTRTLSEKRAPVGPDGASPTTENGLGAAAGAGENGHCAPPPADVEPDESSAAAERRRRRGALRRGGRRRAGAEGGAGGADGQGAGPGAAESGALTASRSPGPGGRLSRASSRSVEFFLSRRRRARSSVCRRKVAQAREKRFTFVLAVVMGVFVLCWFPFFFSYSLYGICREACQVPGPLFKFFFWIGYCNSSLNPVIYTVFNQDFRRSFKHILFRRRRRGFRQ
The test is described as follows: Displacement of rauwolscine from human Alpha-2C adrenergic receptor expressed in CHO cells. It counts as cell-based. In a few lines:
as §1

Test [4] has as its target T4, Alpha-2A adrenergic receptor (Homo sapiens, UniProt P08913).
T4 sequence (P08913 whole entry): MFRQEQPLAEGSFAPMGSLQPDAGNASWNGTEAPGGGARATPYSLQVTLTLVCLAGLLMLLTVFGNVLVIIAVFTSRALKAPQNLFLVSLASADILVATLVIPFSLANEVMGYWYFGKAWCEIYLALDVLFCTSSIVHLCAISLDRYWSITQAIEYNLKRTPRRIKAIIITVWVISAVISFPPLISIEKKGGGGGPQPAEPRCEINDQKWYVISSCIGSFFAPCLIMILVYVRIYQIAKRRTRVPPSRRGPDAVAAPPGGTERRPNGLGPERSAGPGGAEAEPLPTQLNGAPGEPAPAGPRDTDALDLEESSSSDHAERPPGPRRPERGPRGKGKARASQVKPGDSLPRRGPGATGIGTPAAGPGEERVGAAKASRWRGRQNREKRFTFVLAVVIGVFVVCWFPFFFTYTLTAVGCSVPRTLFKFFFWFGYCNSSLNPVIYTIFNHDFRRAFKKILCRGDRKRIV
In words: Displacement of rauwolscine from human Alpha-2A adrenergic receptor expressed in CHO cells. The class given is cell-based. In a few lines: as §1

Test [5] has as its target T5, Alpha-2C adrenergic receptor (Homo sapiens) (UniProt P18825).
T5 sequence (whole entry): T3 sequence (P18825 whole entry)
As to conditions: CHO-C4.

The target of test [6] is T6, Alpha-2A adrenergic receptor (Homo sapiens) (UniProt P08913).
T6 sequence (whole entry): T4 sequence (P08913 whole entry)
The test is described as follows: Intrinsic activity relative to Norepinephrine at Alpha-2A adrenergic receptor from CHO-C10 cells. It counts as cell-based. In a few lines: (§2)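 Functional agonist response measured by Cytosensor microphysiometry in CHO cells expressing α2A (CHO-C10) or rat α2B (CHO-RNG) adrenoceptor.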

In test [7] the target is T7, Alpha-2B adrenergic receptor (Rattus norvegicus) (UniProt P19328).
T7 sequence (whole entry): T1 sequence (P19328 whole entry)
In words: Intrinsic activity relative to Norepinephrine at Alpha-2B adrenergic receptor from CHO-RNG cells. It counts as cell-based. In a few lines: as §2

In test [8] the target is T4, Alpha-2A adrenergic receptor. In words: Effective concentration at Alpha-2A adrenergic receptor from CHO-C10 cells. It counts as functional, cell-based. In a few lines: as §2
Test [9] deals with T3, Alpha-2C adrenergic receptor. The test is described as follows: Effective concentration at Alpha-2C adrenergic receptor from CHO-C4 cells. The class given is functional, cell-based. The procedure, abridged:
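Functional agonist assay in CHO cells expressing the human α2C-adrenoceptor (CHO-C4). Responses were read on a Cytosensor microphysiometer.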

Test [10] deals with T1, Alpha-2B adrenergic receptor. The test is described as follows: Effective Concentration at Alpha-2B adrenergic receptor from CHO-RNG cells. It counts as functional, cell-based. The procedure, abridged:
as §2

Where only a bound is given, the exact number is not on record here.

For the molecule `c1c[nH]c(Nc2ccc3[nH]cnc3c2)n1`, the inhibitory constant (Ki) in test [1] was found to be 0.64 µM; in [2], 24 µM; in test [3] it was 0.4 µM; in test [4], 0.076 µM.

Consider `COc1ccc(Nc2ncc[nH]2)c(C)c1`, for which, in [2], the Ki is 8.4 µM.

In the case of `Brc1c(NC2=NCCN2)ccc2nccnc12` [BRIMONIDINE], the results for the IA in test [5], in [6] and in test [7] were 0.82, 0.91 and 0.89, respectively. Moreover, the Ki in test [2] worked out at 1.8 µM.

Regarding `COc1cc(C)c(Nc2ncc[nH]2)cc1C(C)(C)C`, the inhibition constant (Ki) in [1] was found to be 0.38 µM; in [2], 16 µM; in [3], 0.29 µM; in test [4] it was 0.039 µM.

In the case of `COc1ccc(Nc2ncc[nH]2)c(C)c1OC`, the inhibition constant (Ki) was determined as 2.5 µM in [1], 6.6 µM in test [2], 1.5 µM in test [3] and 0.13 µM in [4].

In the case of `Cc1c(Nc2ncc[nH]2)ccc2c1OCCO2`, the results for the IA in [5], in test [6] and in [7] were 0.5, 0.89 and 1, respectively. For the same molecule, the EC50 in test [8] was found to be 0.0087 µM; in test [9], 0.0066 µM; in test [10], 0.041 µM. For the same molecule, the inhibitory constant (Ki) in test [2] was found to be 2.1 µM.

With `Cc1c(Nc2ncc[nH]2)ccc2c1NCCO2`, the results for the inhibition constant Ki in test [1], in test [2] and in [4] were 0.421 µM, 16 µM and 0.006 µM, respectively. Besides, the IA came out at 0.64 in [5], 0.49 in test [6] and 0.88 in test [7]. The half-maximal effective concentration (EC50) in [8] is 0.124 µM; in [9], 0.11 µM; in test [10], 0.47 µM.

On to `Brc1ccccc1Nc1ncc[nH]1`, for which the Ki in [1] is 1.5 µM; in test [2], 11 µM; in [4] it was 0.21 µM.

`c1c[nH]c(Nc2ccc3nccnc3c2)n1`: the Ki in test [1] is 9.3 µM; in test [2], more than 100 µM; in test [3], 8.8 µM; in [4], 3.1 µM.

On to `Clc1cccc(Cl)c1Nc1ncc[nH]1`, for which the inhibition constant Ki in test [2] turned out to be 6 µM; in test [3], 1.1 µM.

For `COc1c(C(C)(C)C)cc(C)c(Nc2ncc[nH]2)c1C`, the EC50 in test [8] was more than 5 µM; in test [9], more than 5 µM; in test [10], 1.1 µM. The molecule also displayed an IA in [7] of 0.65. This molecule came in with a Ki in test [2] of 4.2 µM.

Consider `Cc1c(Nc2ncc[nH]2)ccc2nccnc12`, for which the Ki in test [1] is 1.2 µM; in [2] it was more than 28 µM; in test [3], 0.34 µM.

Consider `Brc1c(Nc2ncc[nH]2)ccc2nccnc12`, for which the inhibitory constant (Ki) in test [1] was more than 10 µM; in test [2], more than 100 µM; in test [3], more than 10 µM.

Values taken from ChEMBL document CHEMBL1130342, “Synthesis and evaluation of 2-(arylamino)imidazoles as alpha 2-adrenergic agonists” (J Med Chem, 1997).
